In ChEMBL document CHEMBL4376883, “Discovery and Optimization of Small Molecules Targeting the Protein-Protein Interaction of Heat Shock Protein 90 (Hsp90) and Cell Division Cycle 37 as Orally Active Inhibitors for the Treatment of Colorectal Cancer” (J Med Chem, 2020):

What was measured:
[1] = Tmax in plasma of human HCT116 cells xenografted BALB/c mouse at 80 mg/kg, po administered as single dose by LC-MS/MS analysis; type: ADME, organism-based
Method in brief: (§1)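 HCT116-xenografted mice (n = 6 per group) received a single oral 80 mg/kg dose. Blood and tumor were sampled at 0 to 24 h. Plasma was obtained by centrifugation at 3000 rpm for 10 min. Samples were stored at −80 °C and quantified by LC-MS/MS.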

[2] = MRT in tumor of human HCT116 cells xenografted BALB/c mouse at 80 mg/kg administered as single dose by LC-MS/MS analysis; type: ADME, organism-based, Neoplasm; method in brief: as §1
[3] = AUC (0 to infinity) in plasma of human HCT116 cells xenografted BALB/c mouse at 80 mg/kg, po administered as single dose by LC-MS/MS analysis; type: ADME, organism-based; parameters: dose 80 mg/kg, time infinity, route oral
Method in brief: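 Tumour-bearing mice (n = 6 per group) given one oral dose of 80 mg/kg. Blood and tumour collected into heparinized tubes at 0, 0.25, 0.5, 1, 2, 4, 8, 12 and 24 h. Plasma obtained by centrifugation at 3000 rpm for 10 min. Samples stored at -80 °C and quantified by LC-MS/MS.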

Glucocorticoid receptor = biological target: T1, Glucocorticoid receptor (Homo sapiens, UniProt P04150); test: Effect on glucocorticoid receptor phosphorylation in human HCT116 cells at 10 uM measured up to 48 hrs by Western blot analysis; type: ADME, cell-based
T1 sequence (P04150 whole entry): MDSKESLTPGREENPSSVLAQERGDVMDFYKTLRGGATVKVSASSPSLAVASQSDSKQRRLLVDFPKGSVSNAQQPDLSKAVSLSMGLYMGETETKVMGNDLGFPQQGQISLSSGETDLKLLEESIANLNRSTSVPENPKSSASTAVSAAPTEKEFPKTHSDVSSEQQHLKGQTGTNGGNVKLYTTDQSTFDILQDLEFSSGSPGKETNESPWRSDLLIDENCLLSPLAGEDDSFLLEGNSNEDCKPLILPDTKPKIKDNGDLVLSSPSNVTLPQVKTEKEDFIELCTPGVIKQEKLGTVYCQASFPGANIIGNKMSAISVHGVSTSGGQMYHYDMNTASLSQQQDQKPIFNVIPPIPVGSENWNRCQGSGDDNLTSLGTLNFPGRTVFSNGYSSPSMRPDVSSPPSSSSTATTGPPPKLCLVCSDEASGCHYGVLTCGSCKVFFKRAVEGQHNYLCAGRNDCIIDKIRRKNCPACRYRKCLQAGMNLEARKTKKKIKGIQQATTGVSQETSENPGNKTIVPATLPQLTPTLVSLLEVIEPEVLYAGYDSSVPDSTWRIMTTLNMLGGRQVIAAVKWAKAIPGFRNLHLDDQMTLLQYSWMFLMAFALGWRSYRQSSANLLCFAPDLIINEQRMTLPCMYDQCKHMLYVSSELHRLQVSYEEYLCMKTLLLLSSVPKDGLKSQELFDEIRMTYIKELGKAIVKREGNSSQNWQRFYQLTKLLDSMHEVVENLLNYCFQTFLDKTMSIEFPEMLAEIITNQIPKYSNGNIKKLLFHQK
Method in brief: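 HCT116 cells treated with 0, 1, 5 or 10 µM for 24 h, or with 10 µM for 0, 4, 12, 24 or 48 h. Lysates separated by SDS-PAGE and blotted. Membranes blocked in 5% milk, primary antibodies overnight at 4 °C, HRP secondaries, chemiluminescent detection.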

Cc1cc(C)c(S(=O)(=O)N(CC(=O)O)c2ccc(Nc3ccnc(N4CCNCC4)n3)cc2)c(C)c1
Tmax [1]: 0.5 h
MRT [2]: 6.02 h
AUC(0-inf) [3]: 536 µg·h/mL
Activity (Glucocorticoid receptor): Non-Toxic
